# Key:
# [1] = test system: Mus musculus; assay: Body Weight Difference (BWD) of test animals administered with 100 mg/kg compound is determined on day 5 for P388 tumor cells; assay type: functional
# Procedure, shortened: (§1)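 P388 leukaemia: about 10^6 cells in ascitic fluid inoculated ip on day 0 (CD2F1 mice). Compound given ip in normal saline as a freshly prepared solution or suspension, once daily on days 1–5. Treated-minus-control body weight difference in g, taken as day 5 minus day 1 weight. Groups of six.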
# [2] = test system: Mus musculus; assay: Body Weight Difference (BWD) of test animals administered with 50 mg/kg compound is determined on day 5 for P388 tumor cells; assay type: functional; procedure, shortened: as §1
# [3] = test system: Mus musculus; assay: Body Weight Difference (BWD) of test animals administered with 25 mg/kg compound is determined on day 5 for P388 tumor cells; assay type: functional; procedure, shortened: as §1
# [4] = test system: Mus musculus; assay: Ability of 25 mg/kg of compound to kill tumor cells in mice is expressed as the log of the tumor cell population at the onset of treatment minus the log of the tumor cell population at the end of treatment.; assay type: functional
# [5] = test system: Mus musculus; assay: Body Weight Difference (BWD) of test animals administered with 400 mg/kg compound is determined on day 5 for P388 tumor cells; assay type: functional; procedure, shortened: as §1
# [6] = test system: Mus musculus; assay: The percent of the median survival time of test mice compared to control mice is determined for mice administered with 400 mg/kg compound.; assay type: functional
# [7] = test system: Mus musculus; assay: Toxicity day evaluation was carried out on day 5 for animal dosed with 50 mg/kg compound; 6/6; assay type: organism-based; set-up: dose 50 mg/kg; details: in vivo
# [8] = test system: Mus musculus; assay: Toxicity day evaluation was carried out on day 5 for animal dosed with 25 mg/kg compound; 6/6; assay type: organism-based; set-up: dose 25 mg/kg; details: in vivo
# [9] = test system: Mus musculus; assay: Body Weight Difference (BWD) of test animals administered with 200 mg/kg compound is determined on day 5 for P388 tumor cells; assay type: functional; procedure, shortened: as §1
# [10] = test system: Mus musculus; assay: Body Weight Difference (BWD) of test animals administered with 12.5 mg/kg compound is determined on day 5 for P388 tumor cells; assay type: functional; procedure, shortened: as §1
# [11] = test system: Mus musculus; assay: Toxicity day evaluation was carried out on day 5 for animal dosed with 200 mg/kg compound; 6/6; assay type: organism-based; set-up: dose 200 mg/kg; details: in vivo
# [12] = test system: Mus musculus; assay: Toxicity day evaluation was carried out on day 5 for animal dosed with 100 mg/kg compound; 6/6; assay type: organism-based; set-up: dose 100 mg/kg; details: in vivo
# [13] = test system: Mus musculus; assay: Ability of 12.5 mg/kg of compound to kill tumor cells in mice is expressed as the log of the tumor cell population at the onset of treatment minus the log of the tumor cell population at the end of treatment.; assay type: functional
# [14] = test system: Mus musculus; assay: The percent of the median survival time of test mice compared to control mice is determined for mice administered with 50 mg/kg compound.; assay type: functional
# [15] = test system: Mus musculus; assay: Toxicity day evaluation was carried out on day 5 for animal dosed with 400 mg/kg compound; 6/6; assay type: organism-based; set-up: dose 400 mg/kg; details: in vivo
# [16] = test system: Mus musculus; assay: Ability of 50 mg/kg of compound to kill tumor cells in mice is expressed as the log of the tumor cell population at the onset of treatment minus the log of the tumor cell population at the end of treatment.; assay type: functional
# [17] = test system: Mus musculus; assay: Toxicity day evaluation was carried out on day 5 for animal dosed with 12.5 mg/kg compound; 6/6; assay type: organism-based; set-up: dose 12.5 mg/kg; details: in vivo
# [18] = test system: Mus musculus; assay: Body Weight Difference (BWD) of test animals with P388 administered with 200 mg/kg compound is determined; assay type: functional; procedure, shortened: as §1
# [19] = test system: Mus musculus; assay: Toxicity day evaluation was carried out on day 5 for animal dosed with 50 mg/kg compound. Number of animals in initial test groups were 5; assay type: organism-based; set-up: dose 50 mg/kg; details: in vivo
# [20] = test system: Mus musculus; assay: The percent of the median survival time of test mice compared to control mice is determined for mice administered with 12.5 mg/kg compound.; assay type: functional
# [21] = test system: Mus musculus; assay: Body Weight Difference (BWD) of test animals with P388 administered with 12.5 mg/kg compound is determined; assay type: functional; procedure, shortened: as §1
# [22] = test system: Mus musculus; assay: Toxicity day evaluation was carried out on day 5 for animal dosed with 12.5 mg/kg compound. Number of animals in initial test groups were 5; assay type: organism-based; set-up: dose 12.5 mg/kg; details: in vivo
# [23] = test system: Mus musculus; assay: Toxicity day evaluation was carried out on day 5 for animal dosed with 100 mg/kg compound. Number of animals in initial test groups were 5; assay type: organism-based; set-up: dose 100 mg/kg; details: in vivo
# [24] = test system: Mus musculus; assay: Body Weight Difference (BWD) of test animals with P388 administered with 25 mg/kg compound is determined; assay type: functional; procedure, shortened: as §1
# [25] = test system: Mus musculus; assay: Body Weight Difference (BWD) of test animals with P388 administered with 100 mg/kg compound is determined; assay type: functional; procedure, shortened: as §1
# [26] = test system: Mus musculus; assay: Toxicity day evaluation was carried out on day 5 for animal dosed with 25 mg/kg compound. Number of animals in initial test groups were 5; assay type: organism-based; set-up: dose 25 mg/kg; details: in vivo
# [27] = test system: Mus musculus; assay: Toxicity day evaluation was carried out on day 5 for animal dosed with 200 mg/kg compound. Number of animals in initial test groups were 5; assay type: organism-based; set-up: dose 200 mg/kg; details: in vivo
# [28] = test system: Mus musculus; assay: Body Weight Difference (BWD) of test animals with P388 administered with 50 mg/kg compound is determined; assay type: functional; procedure, shortened: as §1
# [29] = test system: Mus musculus; assay: Toxicity day evaluation was carried out on day 5 for animal dosed with 200 mg/kg compound; 5/5; assay type: organism-based; set-up: dose 200 mg/kg; details: in vivo
# [30] = test system: Mus musculus; assay: Ability of 100 mg/kg of compound to kill tumor cells in mice is expressed as the log of the tumor cell population at the onset of treatment minus the log of the tumor cell population at the end of treatment; assay type: functional
# [31] = test system: Mus musculus; assay: Ability of 50 mg/kg of compound to kill tumor cells in mice is expressed as the log of the tumor cell population at the onset of treatment minus the log of the tumor cell population at the end of treatment; assay type: functional
# [32] = test system: Mus musculus; assay: Toxicity day evaluation was carried out on day 5 for animal dosed with 50 mg/kg compound; 5/5; assay type: organism-based; set-up: dose 50 mg/kg; details: in vivo
# [33] = test system: Mus musculus; assay: Toxicity day evaluation was carried out on day 5 for animal dosed with 100 mg/kg compound; 5/5; assay type: organism-based; set-up: dose 100 mg/kg; details: in vivo
# [34] = test system: Mus musculus; assay: Toxicity day evaluation was carried out on day 5 for animal dosed with 400 mg/kg compound; 4/5; assay type: organism-based; set-up: dose 400 mg/kg; details: in vivo
# [35] = test system: Mus musculus; assay: The percent of the median survival time of test mice compared to control mice is determined for mice administered with 200 mg/kg compound; assay type: functional
# [36] = test system: Mus musculus; assay: Toxicity day evaluation was carried out on day 5 for animal dosed with 12.5 mg/kg compound; 5/5; assay type: organism-based; set-up: dose 12.5 mg/kg; details: in vivo
# [37] = test system: Mus musculus; assay: Toxicity day evaluation was carried out on day 5 for animal dosed with 25 mg/kg compound; 5/5; assay type: organism-based; set-up: dose 25 mg/kg; details: in vivo
# [38] = test system: Mus musculus; assay: The percent of the median survival time of test mice compared to control mice is determined for mice administered with 25 mg/kg compound; assay type: functional
# [39] = test system: Mus musculus; assay: The percent of the median survival time of test mice compared to control mice is determined for mice administered with 12.5 mg/kg compound; assay type: functional
# [40] = test system: Mus musculus; assay: Toxicity day evaluation was carried out on day 5 for animal dosed with 400 mg/kg compound; 3/6; assay type: organism-based; set-up: dose 400 mg/kg; details: in vivo
# [41] = test system: Mus musculus; assay: Ability of 100 mg/kg of compound to kill tumor cells in mice is expressed as the log of the tumor cell population at the onset of treatment minus the log of the tumor cell population at the end of treatment.; assay type: functional
# [42] = test system: Mus musculus; assay: Ability of 200 mg/kg of compound to kill tumor cells in mice is expressed as the log of the tumor cell population at the onset of treatment minus the log of the tumor cell population at the end of treatment.; assay type: functional
SMILES,BWD [1] [g],BWD [2] [g],BWD [3] [g],BWD [5] [g],Survivors / animals tested [7],Survivors / animals tested [8],BWD [9] [g],BWD [10] [g],Survivors / animals tested [11],Survivors / animals tested [12],T/C [14] [%],KE [16],Survivors / animals tested [17],BWD [18] [g],T/C [20] [%],BWD [21] [g],BWD [24] [g],BWD [25] [g],BWD [28] [g],Survivors / animals tested [29],further results
CSc1nc(COC(=O)NC(C)C)c(COC(=O)NC(C)C)n1C,-1.2,0,0.4,-3.4,6,6,-1.8,2.6,6,6,130,-0.56,6,,,,,,,,KE [4]: -0.91; T/C [6]: 70%; KE [13]: -1.4; Survivors / animals tested [15]: 6
CNC(=O)OCc1nc(-c2ccccc2)n(C)c1COC(=O)NC,,,,,,,,,,,,,,-2.2,98,-0.2,0,-1,-0.8,,Survivors / animals tested [19]: 5; Survivors / animals tested [22]: 5; Survivors / animals tested [23]: 5; Survivors / animals tested [26]: 5; Survivors / animals tested [27]: 5
CNC(=O)OCc1nc(SC)n(-c2ccccc2)c1COC(=O)NC,-1.6,-1.4,,-5.2,,,-3,,,,,,,,,,,,,5,KE [30]: 0.17; KE [31]: 0.6; Survivors / animals tested [32]: 5; Survivors / animals tested [33]: 5; Survivors / animals tested [34]: 4
CNC(=O)OCc1ncn(-c2ccccc2)c1COC(=O)NC,,,,,,,,,,,,,,-1.2,,-0.4,0.2,-0.4,-0.8,5,T/C [35]: 99%; Survivors / animals tested [36]: 5; Survivors / animals tested [32]: 5; Survivors / animals tested [37]: 5; T/C [38]: 95%; Survivors / animals tested [33]: 5; T/C [39]: 99%
CSc1nc(COC(=O)NC(C)C)c(COC(=O)NC(C)C)n1Cc1ccccc1,-0.3,-0.5,-1.5,-3.2,6,6,-2.2,-0.2,6,6,110,-0.42,6,,98,,,,,,Survivors / animals tested [40]: 3; KE [41]: -0.39; KE [42]: -0.32

# Reference: ChEMBL document CHEMBL1124663, “Design, synthesis, antineoplastic activity, and chemical properties of bis(carbamate) derivatives of 4,5-bis(hydroxymethyl)imidazole” (J Med Chem, 1989)
